Screening results: PubChem, Johns Hopkins Ion Channel Center
Shown are actives, neighbours in structure and some others; about 2.9% of the full set was active somewhere.
TRPC6 inh: inhibitors of mouse TRPC6 channel; HEK293-TRPC6, membrane potential dye, ACh-evoked depolarization; hits give low values; B-score at 10 µM; Q61143; 1.1% of 310,000 active;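 active means B-score under library mean minus 3 SD, initial fluorescence not abnormally high, positive integrated signal ratio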;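 further: B-score derived from integrated fluorescence ratio over the kinetic read; more negative B-score means stronger inhibition of depolarization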
TRPC6 act: activators of mouse TRPC6 channel. Q61143. HEK293-TRPC6 membrane potential dye fluorescence; hits give high values. B-score at 10 µM. 0.13% of 310,000 active. AID 2550;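 active means B-score of the integrated fluorescence ratio above library mean plus 3 SD, and starting fluorescence ratio within library mean plus 5 SD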;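 further: higher score means more depolarization so channel activation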
Kir21 inh: blocks the mouse Kir2.1 inward-rectifier potassium channel | P35561 | HEK293-Kir2.1, FluxOR thallium flux fluorescence; hits give low values | B-score at 10 µM | 0.85% of 310,000 active | AID 1672;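 active means fluorescence ratio B-score at or below minus 3 SD of library scores, with starting-brightness B-score within 2 SD, cut at about -4.2 in these data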;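 further: channel flux triggered by added potassium and thallium sulfate stimulus; B-score of peak minus minimum fluorescence over baseline after thallium stimulus; more negative B-score means stronger Kir2.1 block with less thallium influx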
TRPC4 act: activators of mouse TRPC4 channel; Q9QUQ5; HEK293 TRPC4beta/mu-opioid, Fluo4 calcium fluorescence; hits give high values; B-score at 10 µM; 0.49% of 310,000 active; AID 2237;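 active means B-score above 5 SD of library B-scores, and initial fluorescence ratio not above library mean plus 5 SD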;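 further: positive B-score marks a calcium rise read as TRPC4 activation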
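Assay system: HEK293 stable line with TRPC4beta plus mu-opioid receptor. Times: dye 45 min RT, read 110 s. Measured by: kinetic Fluo4 calcium fluorescence. Measure: B score of integrated ratio. Controls: assay buffer as low control, maximal DAMGO as high control.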
TRPC4 inh: blocks the mouse TRPC4 cation channel. 0.39% of 300,000 active. B-score at 10 µM. AID 2247. HEK293 TRPC4beta/mu-opioid, DAMGO-evoked Fluo4 calcium flux; hits give low values;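 active means B-score over 3 SD under the library average, no early fluorescence shift, positive overall ratio signal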
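System: stable TRPC4beta/mu-opioid receptor HEK293 cells; Dosing: single-point compound dosing; Measured by: Fluo4 Ca2+ flux fluorescence; Read-out basis: per-well B score of integrated baseline-normalized Fluo4 ratio.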
TRPC4 PAM: TRPC4 (mouse) allosteric potentiation. B-score at 10 µM. 0.42% of 310,000 active. HEK293 TRPC4beta/mu-opioid, DAMGO EC20, Fluo-4 Ca2+ flux; hits give high values;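 active means B-score of calcium response area above 5 SD of library B-scores, with initial fluorescence ratio within 5 SD of library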;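 further: B-score of integrated fluorescence ratio over time as area under calcium response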
Numbers without * were called inactive; i = inactive.

SMILES	TRPC6 inh	TRPC6 act	Kir21 inh	TRPC4 act	TRPC4 inh	TRPC4 PAM
CCCCOc1ccc(C(=O)NCC(=O)NCC(c2ccc(F)cc2)N2CCOCC2)cc1 (centres undefined)	i	i	0.25	i	i	i
O=S(=O)(c1ccc(Cl)cc1)N1CCCC1c1nc2ccccc2s1 (centres undefined)	i	i	-4.7*	i	i	i
CCCCN(CC)CCNC(=O)c1cc2c(-c3ccc(Cl)cc3)nn(C)c2s1	i	i	-1.8	94*	i	i
COc1ccc(CC2(CO)CCN(CC3=Cc4cc(Cl)ccc4OC3)CC2)cc1	i	i	1	i	i	i
COc1ccccc1CCc1nnc(CCC(=O)NCCCOc2cccnc2)o1	i	i	1.5	i	-6*	i
COc1ccc(CNCCC(c2ccc(F)cc2)c2ccc(OC)cc2)cc1 (centres undefined)	i	i	-8.9*	i	i	i
ClCC1=Nc2cccc3cccc(c23)N1	i	i	-0.63	i	i	i
COc1ccc(Cn2c(=N)c(C(=O)NC3CCCCC3)cc3c(=O)n4ccccc4nc32)cc1	i	i	0.5	i	i	i
N=C(N)SCc1ccccn1	i	i	-0.29	i	i	38*
COC(=O)C1=C(C(=O)OC)[C@@H]2N(Cc3ccccc3)c3ccccc3[C@@]23C[C@@H](C(=O)OC)N(C(=O)NC2CCCCC2)C3=N1	i	i	0.7	i	i	i
CC(=O)C1CCN(Cc2ccccc2)CC1	i	i	0	i	i	i
OCCC1CN(Cc2cc(F)ccc2F)CCN1CCCc1ccccc1 (centres undefined)	i	i	-0.23	i	i	i
COc1cc(CNc2ncc(-c3ccc(Cl)cc3)n2C)cc(OC)c1OC	i	i	0.6	i	i	i
COc1ccc(CN2CCCC(CO)(Cc3ccc(F)cc3)C2)c(OC)c1OC (centres undefined)	i	i	0.76	i	i	i
Cc1cccc(C)c1Nc1nnc(SCc2nc3ccccc3s2)s1	i	i	-1.3	i	i	i
COc1cc2c(cc1OC)C1=C(C#N)CCC(=NC(=O)c3ccco3)N1CC2	i	i	0.09	i	i	i
O=C(CN1CCN(Cc2ccccc2)CC1)Nc1cccc(Br)c1	i	i	-4.6*	i	i	i
COC(=O)C1=C(C)N(CC2CC2)C(=NCc2cccc(Cl)c2)N[C@H]1c1ccccc1	i	i	-4.6*	i	i	i
CN1CCN(S(=O)(=O)c2cccc(C(=O)Nc3cc(C(F)(F)F)ccc3N3CCCCC3)c2)CC1	i	i	0.01	i	i	i
Cc1ccc(/C=N/NC(=O)CNC(=O)c2cccs2)o1	i	i	-5.5*	i	i	i
CCOC(=O)c1oc2cc(O)c(CC)cc2c(=O)c1-c1cscn1	i	i	1.1	i	i	i
CN(Cc1ccccc1)Cc1nc2c(c(=O)n(C)c(=O)n2C)n1CCCc1ccccc1	i	i	-2.7	i	i	37*
N=c1c(C(=O)NCc2ccccc2)cc2c(=O)n3ccccc3nc2n1Cc1ccco1	i	i	1.3	i	i	i
Cc1ccc2c(c1)N(C(=O)CCC(=O)NCc1cccc(Cl)c1)CC(C)O2 (centres undefined)	i	i	-0.14	i	-7*	i
OC(CNCCc1ccccc1)COc1ccc(OCC(O)CNCCc2ccccc2)cc1 (centres undefined)	i	i	-11*	i	i	22*
SMILES	TRPC6 inh	TRPC6 act	Kir21 inh	TRPC4 act	TRPC4 inh	TRPC4 PAM
COc1ccc(N(C)S(=O)(=O)c2cccc(C(=O)N3CCN(S(=O)(=O)c4ccc(C)cc4)CC3)c2)cc1	-8.3*	12*	0.22	i	i	i
COc1ccc(-c2nc(CN3CCC(C(=O)N4CCOCC4)CC3)c(C)o2)cc1OC	i	i	-0.2	i	i	i
O=C(COC(=O)CCc1c[nH]c2ccccc12)NCc1ccccc1	i	i	-1.6	i	i	i
O=C(COc1ccccc1)N1CCc2ccccc21	i	i	-0.71	i	i	i
Brc1ccc(CN2C3=NCCCN3c3ccccc32)cc1	i	i	-1.7	i	-7*	i
OC(COc1ccccc1)CN1CCN(C(c2ccccc2)c2ccccc2)CC1 (centres undefined)	i	i	-0.1	i	i	i
COc1ccc(C(OCC(O)CNC(C)c2ccccc2)c2ccc(OC)cc2)cc1 (centres undefined)	i	i	-3	i	i	i
Cc1ccc(-n2cccn2)c(CN2CCCC(C(=O)c3sccc3C)C2)c1 (centres undefined)	i	i	-4.5*	i	i	i
CCOc1ccc(S(=O)(=O)NC(C)(C)C)cc1-c1nc2c(C(C)(C)C)nn(C)c2c(=O)[nH]1	i	i	-0.95	i	i	11*
Cc1ccc(CN2CCC(NC(=O)c3ccccc3)CC2)cc1	i	i	-1.3	i	i	i
CCOc1ccc(S(=O)(=O)N2CCCCC2)c(C)c1C	i	i	-0.08	i	i	14*
COc1ccccc1CCNC(=O)C(=O)NCC1OCCN1S(=O)(=O)c1ccc(Cl)cc1 (centres undefined)	i	i	0.52	i	i	i
O=C1NC(Cc2c[nH]c3ccccc23)C(=O)N1CCOc1ccc(F)cc1 (centres undefined)	i	i	-5.3*	i	i	i
CSc1sc(C)cc1C=O	i	i	0.07	i	i	i
C[C@]12CCC(=O)C=C1CC[C@@H]1[C@@H]2CC[C@@]2(C)[C@H]1CC[C@]2(O)C(=O)CO	i	i	-0.55	i	i	i
CCOC(=O)C1(CCOc2ccccc2)CCN(Cc2ccc(-n3cccn3)cc2)CC1	i	i	-0.55	i	-7*	i
O=c1c2cc(NC(=S)N3CCCC3)ccc2nc2n1CCCCC2	i	i	0.15	i	i	i
OCC1(CC2CCCCO2)CCN(Cc2nc3ccccc3[nH]2)CC1 (centres undefined)	i	i	3.1	110*	-8*	i
c1ccc(OCC2CCNCC2)nc1	i	i	-1.9	84*	i	i
O=C(NCCN1CCN(c2ccccc2F)CC1)c1cccn2c(=O)c3ccccc3nc12	i	i	-1.1	i	i	i
Cc1ccc(C)c(CSCc2nc3ccccc3[nH]2)c1	i	i	-8.4*	i	i	i
